Results from ChEMBL document CHEMBL1121611, “Synthesis and antileukemic activity of 1-methyl-2,5-diphenyl-3,4-bis(hydroxymethyl)-, 1,2,3-triphenyl-4,5-bis(hydroxymethyl)-, and 1-methyl-2,3-diphenyl-4,5-bis(hydroxymethyl)pyrrole bis(N-methylcarbamate)” (1980).

Legend:
Type in all cases: functional, Mus musculus
[1] = tested on: P388; assay: Compound was tested against P388 Lymphocytic Leukemia for %survival of mice measured as treated versus control at dose of 100 mg/kg
Outline: (§1)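 Male CD1F1 mice inoculated ip with ascitic fluid holding ca. 6 × 10^6 P388 cells. Drug given ip as a distilled water-Tween 80 suspension, nine daily doses starting 24 h after tumor inoculation. Median survival time of treated mice compared with untreated controls and expressed as % T/C; % T/C ≥ 120 counted as significant.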

[2] = tested on: P388; assay: Animal weight loss was tested for P388 Lymphocytic Leukemia and measured for change in weight, in treated and control mice at dose of 100 mg/kg; design: unit not given here
Outline: (§2)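 P388 leukemia was induced by ip inoculation of ascitic fluid containing ca. 6 × 10^6 cells into male CD1F1 mice. Drug was given ip as a distilled water–Tween 80 suspension, nine daily doses starting 24 h after tumor inoculation. Body weight change was recorded on day 5, i.e. 4 days after the first injection, in treated and untreated control groups.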

[3] = tested on: P388; assay: Animal weight loss was tested for P388 Lymphocytic Leukemia and measured for change in weight, in treated and control mice at dose of 50 mg/kg; design: unit not given here; outline: as §2
[4] = tested on: P388; assay: Animal weight loss was tested for P388 Lymphocytic Leukemia and measured for change in weight, in treated and control mice at dose of 25 mg/kg; design: unit not given here; outline: as §2
[5] = tested on: P388; assay: Compound was tested against P388 Lymphocytic Leukemia for %survival of mice measured as treated versus control at dose of 12.5 mg/kg; outline: as §1
[6] = tested on: P388; assay: Compound was tested against P388 Lymphocytic Leukemia for %survival of mice measured as treated versus control at dose of 25 mg/kg; outline: as §1
[7] = tested on: P388; assay: Toxicity against P388 Lymphocytic Leukemia and measured for number of mice survived after five days of 25 mg/kg drug administration out of 6 mice tested
Outline: (§3)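 Male CD1F1 mice given ip ascitic fluid with ca. 6 × 10^6 P388 cells, then ip dosing in a distilled water-Tween 80 suspension, nine daily doses beginning 24 h post-inoculation. Surviving mice counted on day 5, i.e., 4 days after the first compound injection.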

[8] = tested on: P388; assay: Compound was tested against P388 Lymphocytic Leukemia for %survival of mice measured as treated versus control at dose of 6.25 mg/kg; outline: as §1
[9] = tested on: P388; assay: Toxicity against P388 Lymphocytic Leukemia and measured for number of mice survived after five days of 100 mg/kg drug administration out of 6 mice tested; outline: as §3
[10] = tested on: P388; assay: Toxicity against P388 Lymphocytic Leukemia and measured for number of mice survived after five days of 50 mg/kg drug administration out of 6 mice tested; outline: as §3
[11] = tested on: P388; assay: Animal weight loss was tested for P388 Lymphocytic Leukemia and measured for change in weight, in treated and control mice at dose of 6.25 mg/kg; outline: as §2
[12] = tested on: P388; assay: Toxicity against P388 Lymphocytic Leukemia and measured for number of mice survived after five days of 6.25 mg/kg drug administration out of 6 mice tested; outline: as §3
[13] = tested on: P388; assay: Toxicity against P388 Lymphocytic Leukemia and measured for number of mice survived after five days of 12.5 mg/kg drug administration out of 6 mice tested; outline: as §3
[14] = tested on: P388; assay: Compound was tested against P388 Lymphocytic Leukemia for %survival of mice measured as treated versus control at dose of 50 mg/kg; outline: as §1
[15] = tested on: P388; assay: Animal weight loss was tested for P388 Lymphocytic Leukemia and measured for change in weight, in treated and control mice at dose of 12.5 mg/kg; design: unit not given here; outline: as §2
[16] = tested on: P388; assay: Compound was tested against P388 Lymphocytic Leukemia for %survival of mice measured as treated versus control at dose of 20 mg/kg
[17] = tested on: P388; assay: Animal weight loss was tested for P388 Lymphocytic Leukemia and measured for change in weight, in treated and control mice at dose of 5 mg/kg
[18] = tested on: P388; assay: Toxicity against P388 Lymphocytic Leukemia and measured for number of mice survived after five days of 2.5 mg/kg drug administration out of 6 mice tested
[19] = tested on: P388; assay: Compound was tested against P388 Lymphocytic Leukemia for %survival of mice measured as treated versus control at dose of 40 mg/kg
[20] = tested on: P388; assay: Animal weight loss was tested for P388 Lymphocytic Leukemia and measured for change in weight, in treated and control mice at dose of 2.5 mg/kg
[21] = tested on: P388; assay: Toxicity against P388 Lymphocytic Leukemia and measured for number of mice survived after five days of 5 mg/kg drug administration out of 6 mice tested
[22] = tested on: P388; assay: Compound was tested against P388 Lymphocytic Leukemia for %survival of mice measured as treated versus control at dose of 10 mg/kg
[23] = tested on: P388; assay: Toxicity was tested for P388 Lymphocytic Leukemia and measured for number of mice survived after five days of 40 mg/kg drug administration out of 6 mice tested
[24] = tested on: P388; assay: Animal weight loss was tested for P388 Lymphocytic Leukemia and measured for change in weight, in treated and control mice at dose of 10 mg/kg
[25] = tested on: P388; assay: Toxicity was tested for P388 Lymphocytic Leukemia and measured for number of mice survived after five days of 10 mg/kg drug administration out of 6 mice tested
[26] = tested on: P388; assay: Toxicity was tested for P388 Lymphocytic Leukemia and measured for number of mice survived after five days of 20 mg/kg drug administration out of 6 mice tested
[27] = tested on: P388; assay: Animal weight loss was tested for P388 Lymphocytic Leukemia and measured for change in weight, in treated and controlled mice at dose of 20 mg/kg
[28] = tested on: P388; assay: Compound was tested against P388 Lymphocytic Leukemia for %survival of mice measured as treated versus control at dose of 5 mg/kg
[29] = tested on: P388; assay: Compound was tested against P388 Lymphocytic Leukemia for %survival of mice measured as treated versus control at dose of 2.5 mg/kg
[30] = tested on: P388; assay: Toxicity against P388 Lymphocytic Leukemia and measured for change in weight, in treated and controlled mice at dose of 40 mg/kg
[31] = tested on: P388; assay: Toxicity was tested for P388 Lymphocytic Leukemia and measured for number of mice survived after five days of 25 mg/kg drug administration out of 6 mice tested; outline: as §3
[32] = tested on: P388; assay: Compound was tested against P388 Lymphocytic Leukemia for %survival of mice measured as treated versus control at dose of 200 mg/kg; outline: as §1
[33] = tested on: P388; assay: Animal weight loss was tested for P388 Lymphocytic Leukemia and measured for change in weight, in treated and control mice at dose of 200 mg/kg; outline: as §2
[34] = tested on: P388; assay: tested for toxity against P388 Lymphocytic Leukemia and measured for number of mice survived after five days of 12.5 mg/kg drug administration out of 6 mice tested; outline: as §3
[35] = tested on: P388; assay: Toxicity against P388 Lymphocytic Leukemia and measured for number of mice survived after five days of 200 mg/kg drug administration out of 6 mice tested; outline: as §3
[36] = tested on: P388; assay: Toxicity against P388 Lymphocytic Leukemia and measured for number of female mice survived after five days of 25 mg/kg drug administration out of 6 mice tested
[37] = tested on: P388; assay: Toxicity against P388 Lymphocytic Leukemia and measured for number of female mice survived after five days of 12.5 mg/kg drug administration out of 6 mice tested
[38] = tested on: P388; assay: Toxicity against P388 Lymphocytic Leukemia and measured for number of female mice survived after five days of 6.25 mg/kg drug administration out of 6 mice tested
[39] = tested on: P388; assay: Toxicity against P388 Lymphocytic Leukemia and measured for number of mice survived after five days of 1.56 mg/kg drug administration out of 6 mice tested; outline: as §3
[40] = tested on: P388; assay: Compound was tested against P388 Lymphocytic Leukemia for %survival of mice measured as treated versus control at dose of 1.56 mg/kg; outline: as §1
[41] = tested on: P388; assay: Animal weight loss was tested for P388 Lymphocytic Leukemia and measured for change in weight, in treated and control mice at dose of 1.56 mg/kg; outline: as §2
[42] = tested on: P388; assay: Toxicity against P388 Lymphocytic Leukemia and measured for number of mice survived after five days of 3.13 mg/kg drug administration out of 6 mice tested; outline: as §3
[43] = tested on: P388; assay: Compound was tested against P388 Lymphocytic Leukemia for %survival of mice measured as treated versus control at dose of 3.13 mg/kg; outline: as §1
[44] = tested on: P388; assay: Animal weight loss was tested for P388 Lymphocytic Leukemia and measured for change in weight, in treated and control mice at dose of 3.13 mg/kg; outline: as §2

Structure (SMILES) | T/C [1] | Weight loss [2] | Weight loss [3] | Weight loss [4] | T/C [5] | T/C [6] | No. of mice survived [7] | T/C [8] | No. of mice survived [9] | No. of mice survived [10] | Weight loss [11] | No. of mice survived [12] | No. of mice survived [13] | T/C [14] | Weight loss [15] | T/C [32] | Weight loss [33] | No. of mice survived [35] | also measured
CNC(=O)OCc1c(COC(=O)NC)c(-c2ccccc2)n(C)c1C | <70% | -6 | -4.6 | -3.9 | 130% | 145% | 6 | 135% | 5 | 6 | -2.5 | 6 | 6 | 90% | -3.3 |  |  |  | 
CNC(=O)OCc1c(COC(=O)NC)c(-c2ccccc2)n(C)c1-c1ccccc1 |  |  |  |  |  |  |  |  |  |  |  |  |  |  |  |  |  |  | T/C [16]: 205%; Weight loss [17]: -1; No. of mice survived [18]: 6; T/C [19]: 124%; Weight loss [20]: -1.1; No. of mice survived [21]: 6; T/C [22]: 164%; No. of mice survived [23]: 6; Weight loss [24]: -2.1; No. of mice survived [25]: 6; No. of mice survived [26]: 6; Weight loss [27]: -2.8; T/C [28]: 135%; T/C [29]: 135%; Weight loss [30]: -4.4
CNC(=O)OCc1c(-c2ccccc2)c(-c2ccccc2)n(-c2ccc(OC)cc2)c1COC(=O)NC | 124% | -1 | -0.8 | 0.5 | 106% | 119% |  |  | 6 | 6 |  |  |  | 119% | 0.3 | 135% | -1.3 | 6 | No. of mice survived [31]: 6; No. of mice survived [34]: 6
CNC(=O)OCc1c(-c2ccccc2)c(-c2ccccc2)n(-c2ccccc2)c1COC(=O)NC | 144% | -0.6 | -1.1 | 0.1 | 110% | 117% | 6 |  | 6 | 6 |  |  | 6 | 126% | -0.2 | 171% | -2.4 | 6 | 
CNC(=O)OCc1c(COC(=O)NC)c(C)n(-c2ccccc2)c1C |  |  |  |  | 145% | 148% |  | 134% |  |  |  |  |  |  |  |  |  |  | No. of mice survived [36]: 6; No. of mice survived [37]: 5; No. of mice survived [38]: 5
CNC(=O)OCc1c(-c2ccccc2)c(-c2ccccc2)n(C)c1COC(=O)NC |  | -6.1 | -2.5 | -3.2 | 164% | 160% | 6 | 138% | 5 | 6 | -1.1 | 6 | 6 | 160% | -1.4 |  |  |  | No. of mice survived [39]: 6; T/C [40]: 102%; Weight loss [41]: -2.3; No. of mice survived [42]: 6; T/C [43]: 128%; Weight loss [44]: -0.8
